As a reminder, the inhibition is the drop in the measured response relative to a control, in per cent.

SMILES strings stand for the structures. This is one part of the list. Unmarked numbers belong to inactive results. Activity calls are given as the source filed them.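 The calls were made as follows, unless noted: active = primary screen active, with duplicate mean exceeding buffer control mean plus 3 SD of buffer wells (cut at about 28% in these data); inactive = the rest.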

In experiment [1] the target is Potassium voltage-gated channel subfamily KQT member 1 (Homo sapiens) (UniProt P51787). The experiment is described as follows: blockers of human KCNQ1 channel – cell-based, Tl flux, duplicate, confirmation (AID 588353).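 Also: 0% = buffer control ratio and 100% = XE991 inhibitor control ratio.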 The settings on record: KCNQ1 cell line, FluxOR thallium flux fluorescence, at 10 µM, stronger effect = higher value. The essentials:
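Read-out basis: Percent inhibition of fluorescence change ratio, scaled buffer to XE991 | Assay system: KCNQ1 CHO cells | Times: Compound exposure 20 min at room temperature | Repeats: Duplicate | Control set: Buffer and XE991 | Measured by: FluxOR thallium flux fluorescence, 10 s baseline plus 110 s | Reagent: Thallium-potassium depolarizing stimulus buffer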

Experiment [2] can be described thus: nonspecific activity in CHO-K1 cells without KCNQ1 – parental CHO cells, Tl flux, counter-screen for KCNQ1 inhibitor project (AID 588366;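 active = mean of duplicate thallium-flux fluorescence ratios in parental host cells more than 5 SD below the buffer control mean, cut at about 0.38 in these data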;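 also: ratio is peak minus minimum fluorescence divided by baseline fluorescence; actives read low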). The settings on record: parental CHO-K1, FluxOR thallium flux fluorescence ratio; at 10 µM; stronger effect = lower value; zero means no signal rise above baseline. The essentials: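 Assay system: untransfected parental CHO-K1 cells / Also added: depolarizing K2SO4 plus Tl2SO4 stimulus, each 12.5 mM in 5x stock / Timing: FluxOR dye loading 90 min, compound exposure 20 min, room temperature / Technique: real-time thallium-sensitive FluxOR dye fluorescence reading / Read-out: baseline-normalized fluorescence amplitude ratio, averaged over duplicates / Replicates: duplicates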

Experiment [3] concerns the target Potassium voltage-gated channel subfamily KQT member 1 (Homo sapiens) (UniProt P51787). The experiment is described as follows: block of human KCNQ1 potassium current – cell-based, automated electrophysiology, orthogonal assay, confirmation (AID 624120;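 active = KCNQ1 current drop exceeding 3 SD of negative control wells, seen in both duplicate runs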). The settings on record: KCNQ1-CHO cells, automated patch clamp current; at 10 µM. The essentials:
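Material: CHO cells expressing human KCNQ1 potassium channel; replication: duplicates; probe or stimulus: voltage stimulus of 2,000 ms steps to +40 mV, -80 mV holding; measured by: automated perforated-patch voltage clamp using amphotericin B; medium: pH 7.4 external buffer; dosing: single test compound dose of 10 µM final; read-out: steady-state current change vs pre-compound, percent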
On the technique in general: Patch clamp records ionic current or voltage across a cell membrane.

Experiment [4] concerns the target Potassium voltage-gated channel subfamily KQT member 2 (Rattus norvegicus) (UniProt O88943). Put plainly: block of rat KCNQ2 potassium channel – cell-based, selectivity assay for KCNQ1 inhibitor project (AID 651746;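 active = mean percent inhibition of the KCNQ2 thallium signal more than 5 SD above the buffer-only control wells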;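 as to inhibition: 0% = buffer control wells and 100% = XE-991 inhibitor control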). The settings on record: KCNQ2 cells, FluxOR thallium flux fluorescence, at 10 µM; stronger effect = higher value.
The target in experiment [5] is Potassium voltage-gated channel subfamily E member 1 (Homo sapiens) + Potassium voltage-gated channel subfamily KQT member 1 (Homo sapiens) (UniProt P15382+P51787). Put plainly: block of human IKs channel complex – CHO-K1 cells, thallium flux, FluxOR, selectivity assay for KCNQ1 inhibitor project (AID 652147;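 active = mean percent inhibition of duplicate wells above the buffer-only control mean plus 3 SD of those controls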;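 as to inhibition: 0% = buffer only wells and 100% = XE-991 inhibitor control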). The settings on record: KCNQ1/KCNE1 cells, FluxOR thallium flux fluorescence, at 10 µM; stronger effect = higher value. The essentials:
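test system = KCNQ1/KCNE1 cells | schedule = 20 min compound pre-incubation at room temperature | detection = FluxOR thallium influx fluorescence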

Potassium voltage-gated channel subfamily KQT member 2 (Rattus norvegicus), sequence (O88943 whole entry, looked up): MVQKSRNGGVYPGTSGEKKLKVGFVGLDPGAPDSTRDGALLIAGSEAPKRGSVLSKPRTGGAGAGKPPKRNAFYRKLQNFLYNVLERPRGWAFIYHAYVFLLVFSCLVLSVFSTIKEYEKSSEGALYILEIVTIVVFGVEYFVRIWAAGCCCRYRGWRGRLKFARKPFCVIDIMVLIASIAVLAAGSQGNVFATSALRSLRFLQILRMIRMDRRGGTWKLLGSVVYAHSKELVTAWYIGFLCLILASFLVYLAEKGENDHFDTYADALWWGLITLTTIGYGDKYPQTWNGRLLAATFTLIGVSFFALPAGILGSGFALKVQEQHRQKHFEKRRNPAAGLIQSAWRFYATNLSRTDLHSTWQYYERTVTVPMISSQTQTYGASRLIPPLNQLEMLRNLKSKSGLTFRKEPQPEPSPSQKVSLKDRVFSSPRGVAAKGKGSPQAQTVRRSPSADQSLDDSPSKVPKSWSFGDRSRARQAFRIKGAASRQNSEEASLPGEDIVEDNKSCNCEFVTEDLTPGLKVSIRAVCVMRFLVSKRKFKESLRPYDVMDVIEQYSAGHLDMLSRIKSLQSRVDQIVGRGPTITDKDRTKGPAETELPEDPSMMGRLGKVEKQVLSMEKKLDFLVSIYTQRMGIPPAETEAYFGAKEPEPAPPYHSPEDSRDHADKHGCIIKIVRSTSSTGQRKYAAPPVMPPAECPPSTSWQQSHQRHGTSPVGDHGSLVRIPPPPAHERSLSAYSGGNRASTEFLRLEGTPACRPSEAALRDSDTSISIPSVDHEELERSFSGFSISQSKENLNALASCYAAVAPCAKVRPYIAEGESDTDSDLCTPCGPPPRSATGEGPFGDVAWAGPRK
Potassium voltage-gated channel subfamily E member 1 (Homo sapiens) + Potassium voltage-gated channel subfamily KQT member 1 (Homo sapiens), sequence (P51787 whole entry, looked up): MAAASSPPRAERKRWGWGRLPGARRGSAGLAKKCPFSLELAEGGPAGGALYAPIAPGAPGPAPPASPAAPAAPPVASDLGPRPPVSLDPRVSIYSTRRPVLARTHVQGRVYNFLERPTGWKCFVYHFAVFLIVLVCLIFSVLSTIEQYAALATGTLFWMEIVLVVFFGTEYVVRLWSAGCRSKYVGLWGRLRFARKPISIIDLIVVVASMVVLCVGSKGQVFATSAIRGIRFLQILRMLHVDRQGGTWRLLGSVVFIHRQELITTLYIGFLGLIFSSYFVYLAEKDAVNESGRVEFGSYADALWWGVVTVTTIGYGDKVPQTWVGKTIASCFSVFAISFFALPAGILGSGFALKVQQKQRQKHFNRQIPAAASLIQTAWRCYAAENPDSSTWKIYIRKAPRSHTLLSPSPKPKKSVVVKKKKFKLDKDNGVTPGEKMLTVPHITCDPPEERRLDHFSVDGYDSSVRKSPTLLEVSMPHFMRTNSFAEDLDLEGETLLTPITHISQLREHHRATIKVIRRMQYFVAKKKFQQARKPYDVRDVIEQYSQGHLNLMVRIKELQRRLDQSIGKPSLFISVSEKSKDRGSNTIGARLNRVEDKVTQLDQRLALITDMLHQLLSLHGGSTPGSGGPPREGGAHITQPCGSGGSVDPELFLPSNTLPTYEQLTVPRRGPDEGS
Potassium voltage-gated channel subfamily KQT member 1 (Homo sapiens), sequence (P51787 whole entry, looked up): as above

Consider `CCc1noc(C)c1C(=O)Oc1ccc(N(C)S(=O)(=O)c2ccc(C)c(C)c2)cc1`, for which the inhibition was 108% (active) in experiment [1], 95.3% (active) in experiment [4] and 83.5% (active) in experiment [5]. Also, the fluorescence ratio (Tl flux) in experiment [2] was 0.408. Besides, in experiment [3], the result was inactive.

On to `Cc1cccc(-c2nc3ccc(C(=O)NCCN4CCN(C)CC4)cc3nc2-c2cccc(C)c2)c1`, for which the inhibition in experiment [1] was 63% (active); in experiment [4], 107% (active); in experiment [5], 118% (active). Besides, the fluorescence ratio (Tl flux) in experiment [2] is 0.34 (active).

On to `Cc1cccc(Nc2ccccc2C(=O)NCc2ccco2)c1C`, for which the inhibition was 134% (active) in experiment [1], 101% (active) in experiment [4] and 198% (active) in experiment [5]. Besides, the fluorescence ratio (Tl flux) in experiment [2] is 0.394. The outcome in experiment [3] was inactive.

Turning to `O=C(Nc1ccc(F)cc1)c1cccnc1N1CCOCC1`, the figures for the inhibition in experiment [1] and in experiment [5] were 44% (active) and 53.5% (active), respectively. Besides, the fluorescence ratio (Tl flux) in experiment [2] is 0.517. Moreover, the call in experiment [4] was inactive.

On to `COc1cccc(-c2cnc(OC(C)(C)C)nc2OC(C)(C)C)c1`, for which the figures for the inhibition in experiment [1], in experiment [4] and in experiment [5] were 75% (active), 61% (active) and 94.5% (active), respectively. Also, the fluorescence ratio (Tl flux) in experiment [2] was 0.462.

Turning to `Cc1nc(N2CCN(c3ccccn3)CC2)c2c(C)c(C(=O)Nc3ccc(F)c(Cl)c3)sc2n1`, the results for the inhibition in experiment [1] and in experiment [4] were 160% (active) and 124% (active), respectively. The fluorescence ratio (Tl flux) in experiment [2] was 0.345 (active).

As to `CC(=O)N1CCCc2cc(S(=O)(=O)N3CCCC(C(=O)N4CCN(c5cccc(Cl)c5)CC4)C3)ccc21` (centres undefined), the figures for the inhibition in experiment [1], in experiment [4] and in experiment [5] were 126% (active), 134% (active) and 140% (active), respectively. Moreover, the fluorescence ratio (Tl flux) in experiment [2] was 0.436.

As for `CC1CCCN(C(C(=O)Nc2ccc(C(C)C)cc2)c2ccc3c(c2)OCO3)C1` (centres undefined), the inhibition is 132% (active) in experiment [1], 99.7% (active) in experiment [4] and 164% (active) in experiment [5]. Besides, in experiment [2], the fluorescence ratio (Tl flux) is 0.429. Moreover, in experiment [3], the outcome was inactive.

Turning to `N#Cc1c(/N=C/N2CCCC2)oc(-c2ccccc2)c1-c1ccccc1`, the values for the inhibition in experiment [1], in experiment [4] and in experiment [5] were 70% (active), 74.3% (active) and 79% (active), respectively. Besides, in experiment [2], the fluorescence ratio (Tl flux) was 0.445.

Take `S=C(NCC1CCCO1)N1CCN(c2ccc(Cl)c(Cl)c2)CC1` (centres undefined): the results for the inhibition in experiment [1] and in experiment [4] were 101% (active) and 76% (active), respectively. In experiment [2], the fluorescence ratio (Tl flux) is 0.501. Also, the compound was classed as active in experiment [3]. For the same compound, the outcome in experiment [5] was inactive.

On to `S=C(NCCCc1ccccc1)Nc1ccc(Br)cc1`, for which the results for the inhibition in experiment [1] and in experiment [5] were 150% (active) and 76.5% (active), respectively. For the same compound, in experiment [2], the fluorescence ratio (Tl flux) is 0.591. In addition, the call in experiment [3] and in experiment [4] was inactive.

Take `CCOC(=O)N1CCN(C(=O)C2CCN(c3ncnc4c3sc3cccc(F)c34)CC2)CC1`: the inhibition is 109% (active) in experiment [1], 105% (active) in experiment [4] and 90% (active) in experiment [5]. Also, the fluorescence ratio (Tl flux) in experiment [2] was 0.427. Also, the compound was classed as active in experiment [3].

On to `Cc1c(C(=O)OC(C)C)sc(NC(=O)c2cccnc2)c1C#N`, for which the values for the inhibition in experiment [1], in experiment [4] and in experiment [5] were 74% (active), 78% (active) and 48.5% (active), respectively. Moreover, the fluorescence ratio (Tl flux) in experiment [2] is 0.489.

As for `CCCN1Cc2cccc(C(=O)NCc3ccccc3)c2C1=O`, the inhibition in experiment [1] was 83% (active); in experiment [5] it was 80% (active). The fluorescence ratio (Tl flux) in experiment [2] was 0.478. Besides, in experiment [4], the call was inactive.

As for `CNC(=O)c1ccsc1NC(=O)c1ccc(S(=O)(=O)N2CCc3ccccc32)cc1`, the inhibition in experiment [1] was 97% (active); in experiment [4] it was 115% (active); in experiment [5] it was 170% (active). Further, the fluorescence ratio (Tl flux) in experiment [2] was 0.446.

In the case of `O=C(CCN1c2ccccc2Sc2ccccc21)Nc1ccccc1`, the values for the inhibition in experiment [1], in experiment [4] and in experiment [5] were 164% (active), 118% (active) and 186% (active), respectively. Further, the fluorescence ratio (Tl flux) in experiment [2] is 0.384. Moreover, in experiment [3], the call was inactive.

For the compound `CCOC(=O)c1ccc(NC(=O)Cn2cnc3cc(C)c(C)cc32)cc1`, the results for the inhibition in experiment [1] and in experiment [5] were 60% (active) and 55% (active), respectively. In experiment [2], the fluorescence ratio (Tl flux) is 0.481. Besides, the outcome in experiment [4] was inactive.

As to `CCN(CC)CC(=O)Nc1sc2c(c1C(=O)c1ccccc1C)CCC2`, the inhibition in experiment [1] is 104% (active); in experiment [4], 89% (active); in experiment [5] it was 168% (active). In addition, the fluorescence ratio (Tl flux) in experiment [2] is 0.444. The result in experiment [3] was inactive.

As to `Cn1nccc1C(=O)NC1CCCc2c1cnn2-c1ccc(F)cc1F` (centres undefined), the inhibition in experiment [1] is 90% (active); in experiment [4], 60.3% (active). Further, the fluorescence ratio (Tl flux) in experiment [2] was 0.47. Moreover, the outcome in experiment [3] and in experiment [5] was inactive.

The record behind these values is PubChem BioAssay.
